# Screening data from PubChem BioAssay.
# Most compounds without a hit are left out; they make up all but 2.3% or so of the library.
# OXTR potentiate: human OXTR potentiators, primary screen, fluorescence, CHO-OTR cells, Fluo-8 calcium. Oxytocin receptor (Homo sapiens), P30559. Fluo-8 calcium fluorescence, potentiator mode; 0% = oxytocin EC15, 100% = EC100. activation, % at 3 µM. 320,000 compounds, 0.061% hits. AID 2445, 2010;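 active means activation above that plate's cutoff, the mean activation of tested compounds plus 3 SD, cut at about 6.6% in these data, passing the limit was not always enough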;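 further: 100% uses oxytocin at 75 nM as the full agonist control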
# Target sequence (P30559 whole entry, looked up): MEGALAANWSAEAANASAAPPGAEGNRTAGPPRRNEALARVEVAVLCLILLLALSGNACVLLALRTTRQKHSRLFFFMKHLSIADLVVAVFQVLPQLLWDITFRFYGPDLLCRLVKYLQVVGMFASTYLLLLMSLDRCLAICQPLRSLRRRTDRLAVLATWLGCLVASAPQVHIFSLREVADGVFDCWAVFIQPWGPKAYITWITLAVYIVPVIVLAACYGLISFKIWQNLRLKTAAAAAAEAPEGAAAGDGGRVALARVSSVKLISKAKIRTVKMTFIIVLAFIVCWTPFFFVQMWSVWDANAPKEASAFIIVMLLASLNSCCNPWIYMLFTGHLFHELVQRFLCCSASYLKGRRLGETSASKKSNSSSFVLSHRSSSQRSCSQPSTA
#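 Assay system: CHO cell line stably expressing human OTR. Reagent: EC15 oxytocin agonist. Dosing: single dose, 3.0 µM nominal final compound concentration. Timing: compound 6 min at room temperature before oxytocin, 100 s read. Signal: kinetic Fluo-8 calcium fluorescence. Controls: oxytocin EC15 low and EC100 high.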
# OXTR ag: human OXTR agonists, primary screen, fluorescence, CHO-OTR cells, Fluo-8 calcium; Oxytocin receptor (Homo sapiens), P30559; Fluo-8 calcium fluorescence; normalized: DMSO 0%, oxytocin 100%; activation, % at 3 µM; 320,000 compounds, 0.32% hits; AID 2435, 2010;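 active means activation above the mean of all tested compounds plus 3 SD, cutoff set per screening run, cut at about 20% in these data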;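 further: peak over basal fluorescence ratio from a 100 s FLIPR kinetic read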
# V1R ag counter: agonists of human V1a receptor, primary screen, counter-screen for OXTR agonist project, fluorescence, CHO-V1R cells; Vasopressin V1a receptor (Homo sapiens), P37288; Fluo-8 calcium fluorescence, agonist mode; 0% DMSO, 100% 3 nM vasopressin; activation, % at 3 µM; 320,000 compounds, 0.25% hits;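 active means activation above the mean activation of all tested compounds plus 3 SD, per screening run, cut at about 20% in these data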;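 further: signal is peak over basal fluorescence ratio across a 100 second FLIPR read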
# TAAR1 antagonist: human TAAR1 antagonists, primary screen, Fluo-8 calcium fluorescence, CHO RD-HGA16 cells. 360,000 compounds, 1.5% hits. inhibition, % at 3 µM. antagonist. Trace amine-associated receptor 1 (Homo sapiens), Q96RJ0;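 active means inhibition above a per-plate cutoff, the mean inhibition of test compounds on that plate plus 3 SD, cut at about 49% in these data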;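 further: 0% = DMSO plus EC80 beta-PEA response and 100% = DMSO alone without agonist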
# Target sequence (Q96RJ0 whole entry, looked up): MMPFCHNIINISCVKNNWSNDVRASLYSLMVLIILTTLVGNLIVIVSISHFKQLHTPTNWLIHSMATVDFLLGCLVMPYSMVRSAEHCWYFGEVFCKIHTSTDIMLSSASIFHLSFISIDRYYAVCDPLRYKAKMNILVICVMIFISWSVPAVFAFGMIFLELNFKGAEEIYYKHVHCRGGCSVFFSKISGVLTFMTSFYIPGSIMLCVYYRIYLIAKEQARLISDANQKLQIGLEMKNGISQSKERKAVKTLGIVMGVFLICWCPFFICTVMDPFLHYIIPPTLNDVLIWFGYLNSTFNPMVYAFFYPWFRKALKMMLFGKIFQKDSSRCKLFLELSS
#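 Test system: CHO RD-HGA16 cells bearing hTAAR1 | Reagent: β-PEA, EC80 | Compound dosing: 3 µM, single point | Schedule: Dye loading 75 min at 37 °C, then 30 min room temperature | Signal: Calcium fluorescence with Fluo-8 | Evaluation: Percent inhibition of PEA-evoked calcium signal, max/basal emission ratio | Control set: DMSO-only wells and EC80 β-PEA-stimulated wells | Repeats: Singlicate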
# TAAR1 agonist: human TAAR1 agonists, primary screen, Fluo-8 calcium fluorescence, CHO RD-HGA16 cells | Trace amine-associated receptor 1 (Homo sapiens), Q96RJ0 | activation, % at 3 µM | vehicle wells 0%, saturating PEA agonist 100% | 360,000 compounds, 0.99% hits;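 active means activation above the mean activation of all test compounds in the run plus 3 SD, cut at about 38% in these data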
#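 System: CHO-derived RD-HGA16 cells with stable Gα16 and human TAAR1. Times: 17-24 h plating, Fluo-8 75 min 37 °C, 30 min RT. Measured by: calcium-sensitive Fluo-8 signal, excitation 470-495, emission 515-575 nm. Read-out basis: % activation relative to PEA EC100 response. Control set: DMSO and PEA EC100. Repeats: no replicates (n 1).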
# OXTR ag confirm: human OXTR agonists, confirmation, fluorescence, CHO-OTR cells, triplicate | shares compounds with OXTR ag | Fluo-8 calcium fluorescence, agonist | activation, % at 3 µM | 390 compounds, 20% hits;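 active means mean activation above about 20% derived from the earlier single-dose screen, limit read from the data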;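 further: peak over minimum fluorescence ratio per well during a 100 second FLIPR read; 0% = DMSO alone and 100% = oxytocin high control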
# V1R ag counter 3x: V1a receptor agonists, calcium signal, counter-screen for OXTR agonist project, triplicate, fluorescence, CHO-V1R cells; activation, % at 3 µM; Fluo-8 calcium fluorescence; 390 compounds, 10% hits; shares compounds with OXTR ag;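 active means mean activation over triplicate exceeds the hit threshold set in the earlier primary screen, cut at about 20% in these data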;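 further: peak over basal fluorescence ratio within a 100 second read; 0% = DMSO alone and 100% = 3 nM vasopressin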
# Numbers without * were called inactive; x = no result given.
SMILES,OXTR potentiate,OXTR ag,V1R ag counter,TAAR1 antagonist,TAAR1 agonist,others
CCCCOCCCNC(=O)C[C@H]1C[C@@]2(C(=O)OC)C(=C[C@H](C(C)C)O[C@@H]2C2CC2)N(Cc2ccccc2)C1=O,x,x,x,-9,-1,
O=C(CCl)NC(Cc1ccccc1)C(=O)OCC(=O)c1ccc(-c2ccccc2)cc1 (stereo not drawn),x,x,x,60*,5,
COc1ccccc1CCn1cnc(-c2ccccc2OC)c1CC(C)C,x,x,x,7,34,
COc1ccc(-c2cc(C(=O)N3CCN(c4ccccc4O)CC3)c3ccccc3n2)cc1,-8,3,3,62*,20,
CCOC(=O)c1c(C)n(-c2ccc(C)cc2)c2ccc(OCC(O)CNCC3CCCO3)cc12 (stereo not drawn),-11,20*,10,x,x,OXTR ag confirm=9;V1R ag counter 3x=3
CCOC(=O)c1cccc(NC(=O)CSc2nncn2-c2ccccn2)c1,-5,-1,1,-14,3,
Cc1ccc(NS(=O)(=O)c2ccc(C3CCCCC3)cc2)cc1,-12,8,17,59*,14,
COc1ccc(-c2csc(Nc3ccc(S(=O)(=O)Nc4cc(C)on4)cc3)n2)cc1C,-13,-1,0,49*,12,
Cc1cccc(NC(=O)CCC2CCN(C(=O)C3CC=CCC3)CC2)c1 (stereo not drawn),-5,1,2,-9,-1,
O=C(CCCN1C(=O)C(c2ccccc2)Oc2cccnc21)Nc1cccc(F)c1 (stereo not drawn),-9,2,1,11,1,
CC(=O)Nc1ccc2c(COC(=O)CC3Sc4ccccc4NC3=O)cc(=O)oc2c1 (stereo not drawn),-6,0,0,21,6,
Cc1nn(-c2ccc(F)cc2)c2nc(N)c(C#N)c(-c3ccc(O)c(O)c3)c12,x,x,x,51*,6,
O=C(NCc1ccccc1)c1sc(=S)n2c1[nH]c(=O)c1ccccc12,-23,21*,13,3,44*,OXTR ag confirm=12;V1R ag counter 3x=11
CC(C)(C)c1ccc(NC(=O)Nc2ccc(F)cc2)cc1,-14,9,11,94*,12,
CC(C)C[C@@]12C(=O)N(c3cccc(Br)c3)C(=O)N1[C@H](c1ccc(F)cc1)[C@@H]1C(=O)N(C3CCCCC3)C(=O)[C@@H]12,-4,-1,9,-27,11,
CCOC(=O)Cn1c(=N)n(CCOc2ccc(OC)cc2)c2ccccc21,-21,39*,1,x,x,OXTR ag confirm=0;V1R ag counter 3x=0
Cc1ccc(N2CC(C(=O)Nc3c4c(nn3C(C)(C)C)CS(=O)(=O)C4)CC2=O)cc1C (stereo not drawn),-5,0,0,-24,2,
CCCCNC(=O)c1sc(=S)n2c1[nH]c(=O)c1ccc(C(=O)NCCc3ccc(OC)c(OC)c3)cc12,-7,-1,1,x,x,
NNC(=O)CNC(c1ccccc1)c1cc(Br)ccc1NC(=O)c1ccccc1Br (stereo not drawn),-15,-1,-1,53*,2,
CCCOc1ccc(Br)cc1CSC(=N)N,-18,16,13,50*,80*,
CCC(CC)c1nnc(NC(=O)Cc2c[nH]c3ccccc23)s1,x,x,x,-13,33,
CC(=O)c1cccc(NC(=O)CSC(=O)c2ccccc2)c1,-5,2,1,-12,38*,
Cc1cc(=O)oc2c3c(cc(OCC(=O)Nc4ccc(CCO)cc4)c12)OC(C)(C)CC3,-4,-1,-1,51*,0,
Nc1nc2c(ncn2[C@@H]2O[C@H](C(=O)NCC(F)(F)F)[C@@H](O)[C@H]2O)c(=O)[nH]1,x,x,x,-21,1,
CCC(=O)N1Cc2cc(C(=O)Nc3nccs3)nc(-c3cccc(-c4ccccc4OC)c3)c2[C@H]1CCO,x,x,x,57*,14,
SMILES,OXTR potentiate,OXTR ag,V1R ag counter,TAAR1 antagonist,TAAR1 agonist,others
CN(C)CCCN(C(=O)c1ccc(S(=O)(=O)N2CCc3ccccc32)cc1)c1nc2c(Cl)cccc2s1,-7,1,1,20,34,
Cn1c(N)c(C(=O)COC(=O)CC2CC3CCC2C3)c(=O)n(C)c1=O (stereo not drawn),-7,5,2,-5,40*,
CCN(CC)S(=O)(=O)c1ccc(C(=O)Nc2cc(S(=O)(=O)N3CCOCC3)ccc2N2CCN(C)CC2)cc1,x,x,x,0,3,
c1csc(-c2nc3nc4ccccc4nc3n2Cc2ccc3c(c2)OCO3)c1,-17,-1,0,42,13,
O=C(Nn1c(O)c(C=C2N=c3ccccc3=N2)sc1=S)c1cccc(Cl)c1,-6,1,1,52*,31,
Cc1cc(C(=O)COC(=O)c2ccc(NC(=O)CC#N)cc2)c(C)n1C1CC1,x,x,x,-2,4,
COc1ccc(CN2CC[C@@H]3CN(C(C)=O)[C@H](c4ccccc4Br)C[C@@H]32)cc1,x,x,x,-17,1,
CCCNC(=O)C1CC2Cn3c(nc4ccccc43)C2N1C (stereo not drawn),-3,0,1,12,10,
COc1ccc(CCNC(=O)C(=O)NCC2OCCN2S(=O)(=O)c2cc(F)ccc2F)cc1 (stereo not drawn),-6,3,3,55*,15,
Cc1ccc(CN2CCC(c3nc4ccc(Cl)cc4[nH]3)CC2)cc1,-4,5,5,-17,8,
N#Cc1cc([N+](=O)[O-])ccc1N1CCN(c2ccccc2O)CC1,-25,3,3,52*,17,
C=CCSC1=C(C#N)C(c2ccccc2Cl)C(C(=O)c2cccs2)C(O)(C(F)(F)F)N1 (stereo not drawn),-13,0,2,56*,7,
COc1ccc(NC(=O)COC(=O)c2cccc(S(=O)(=O)N(C)C)c2)cc1,x,x,x,15,2,
O=[N+]([O-])c1ccc(N2CCN(Cc3ccccc3)CC2)c2c1no[n+]2[O-],x,x,x,63*,13,
CC(C)Cn1cnc2c(c(-c3ccccc3)c(-c3ccccc3)n2Cc2ccco2)c1=N,-14,5,8,-8,42*,
Cc1ccccc1OCC(=O)Nc1ccc(N2CCN(C)CC2)c(Cl)c1,-13,20*,13,7,39*,OXTR ag confirm=3;V1R ag counter 3x=2
COCCn1c(SCC(=O)c2c(N)n(C3CC3)c(=O)[nH]c2=O)nnc1-c1cccc(C)c1,-1,2,0,-9,20,
F[B-](F)(F)c1cncc2ccccc12,x,x,x,6,0,
NC(=O)c1nsc(C(=O)N(c2ccccc2)C(C(=O)NC2CCCC2)c2ccncc2)c1N (stereo not drawn),-5,-1,-1,-24,0,
